Measured values taken from article PMC10945512 (RSC Advances, 2024).

Key:
HIV-1 integrase = HIV-1 integrase (Human immunodeficiency virus type 1 group M subtype B, UniProt P04585); experiment: Strand transfer inhibition assay; format: biochemical
Cytotoxicity assay = format: cell-based, human; details: human, MT-4 cells
How it was run: (§1)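 MT-4 cells grown in RPMI-1640 with 10% FBS, 100 units per mL penicillin and streptomycin, at 37 °C in humidified 5% CO2. Cells seeded at 50 000 per well and exposed to test compound (2.5, 5, 10, 20, 40, 80 μM) for five days at 37 °C. MTT (final 0.5 mg mL−1) added for 2 h, then DMSO. A570 read; measured three times; CC50 calculated.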

MT-4 cells = experiment: Cytotoxicity assay; format: cell-based, human; details: read-out: CC50, concentration that inhibits the proliferation of MT-4 cells by 50%, MTT, five days, average of at least three independent experiments
How it was run: as §1

Row | IC50 (HIV-1 integrase) [µM] | Molecule | CC50 at 5 days (Cytotoxicity assay) [µM] | CC50 (MT-4 cells) [µM]
1 | 8.68 ± 0.77 | CCOC(=O)c1cc2ccc(NCc3ccccc3F)cc2[nH]1 [Compound 16h, Ethyl 6-((2-fluorobenzyl)amino)-1H-indole-2-carboxylate] | > 80 | –
2 | 7.08 ± 0.63 | COc1ccccc1Nc1ccc2cc(C(=O)O)[nH]c2c1 [Compound 17e, 6-((2-Methoxyphenyl)amino)-1H-indole-2-carboxylic acid] | > 80 | –
3 | > 40 | CCOC(=O)c1[nH]c2ccccc2c1Nc1ccc(OC)cc1 [Compound 4c, Ethyl 3-((4-methoxyphenyl)amino)-1H-indole-2-carboxylate] | > 80 | –
4 | > 40 | CCOC(=O)c1[nH]c2ccccc2c1Nc1ccccc1Cl [Compound 4f, Ethyl 3-((2-chlorophenyl)amino)-1H-indole-2-carboxylate] | > 80 | –
5 | > 40 | CCOC(=O)c1cc2ccc(Nc3cccc(OC)c3)cc2[nH]1 [Compound 16d, Ethyl 6-((3-methoxyphenyl)amino)-1H-indole-2-carboxylate] | > 80 | –
6 | 11.7 ± 1.08 | CCOC(=O)c1[nH]c2ccc(NC(=O)c3cnccn3)cc2c1Br [Compound 13b, Ethyl 3-bromo-5-(pyrazine-2-carboxamido)-1H-indole-2-carboxylat] | > 80 | –
7 | 14.1 ± 0.78 | COc1ccc(Nc2ccc3cc(C(=O)O)[nH]c3c2)cc1F [Compound 17f, 6-((3-Fluoro-4-methoxyphenyl)amino)-1H-indole-2-carboxylic acid] | > 80 | –
8 | 10.2 ± 0.67 | CCOC(=O)c1[nH]c2ccccc2c1Nc1cccc(OC)c1 [Compound 4b, Ethyl 3-((3-methoxyphenyl)amino)-1H-indole-2-carboxylate] | > 80 | –
9 | 32.4 ± 4.51 | O=C(O)c1cc2ccccc2[nH]1 [Compound 1, indole-2-carboxylic acid] | > 80 | –
10 | – | Isopropyl 3-((4-chlorophenethoxy)methyl)-5-nitro-1H-indole-2-carboxylate [Compound 9b] | – | > 80
11 | > 40 | CCOC(=O)c1cc2ccc(Nc3ccc(F)cc3)cc2[nH]1 [Compound 16a, Ethyl 6-((4-fluorophenyl)amino)-1H-indole-2-carboxylate] | > 80 | –
12 | – | Cc1nnc(C(=O)NC(C)(C)c2nc(C(=O)NCc3ccc(F)cc3)c(O)c(=O)n2C)o1 [RAL, Raltegravir, reference compound] | > 80 | –
13 | 3.11 ± 0.18 | O=C(O)c1cc2ccc(Nc3ccc(F)cc3)cc2[nH]1 [Compound 17a, 6-((4-Fluorophenyl)amino)-1H-indole-2-carboxylic acid] | > 80 | –
14 | 15.6 ± 1.09 | O=C(O)c1cc2ccc(NCc3cccc(F)c3)cc2[nH]1 [Compound 17g, 6-((3-Fluorobenzyl)amino)-1H-indole-2-carboxylic acid] | > 80 | –
15 | – | 5-nitro-3-(((4-(trifluoromethyl)benzyl)oxy)methyl)-1H-indole-2-carboxylic acid [Compound 10a] | – | 65.2 ± 5.22
16 | – | isopropyl 5-nitro-3-((4-(trifluoromethyl)phenethoxy) methyl)-1H-indole-2-carboxylate [Compound 9a] | – | 54.3 ± 4.79
17 | 9.67 ± 0.89 | CCOC(=O)c1cc2ccc(NCc3ccc(OC)cc3)cc2[nH]1 [Compound 16j, Ethyl 6-((4-methoxybenzyl)amino)-1H-indole-2-carboxylate] | > 80 | –
18 | 26 ± 1.27 | CCOC(=O)c1[nH]c2ccc(NC(=O)c3ccc(F)cc3)cc2c1Br [Compound 13a, ethyl 3-bromo-5-(4-fluorobenzamido)-1H-indole-2-carboxylate] | > 80 | –
19 | 10.1 ± 0.56 | CCOC(=O)c1[nH]c2ccccc2c1Nc1ccccc1OC [Compound 4a, ethyl 3-((2-methoxyphenyl)amino)-1H-indole-2-carboxylate] | > 80 | –
20 | > 40 | CCOC(=O)c1cc2ccc(Nc3ccc(OC)cc3)cc2[nH]1 [Compound 16c, Ethyl 6-((4-methoxyphenyl)amino)-1H-indole-2-carboxylate] | > 80 | –
21 | > 40 | CCOC(=O)c1cc2ccc(Nc3ccccc3OC)cc2[nH]1 [Compound 16e, Ethyl 6-((2-methoxyphenyl)amino)-1H-indole-2-carboxylate] | > 80 | –
22 | > 40 | CCOC(=O)c1cc2ccc(Nc3ccc(OC)c(F)c3)cc2[nH]1 [Compound 16f, Ethyl 6-((3-fluoro-4-methoxyphenyl)amino)-1H-indole-2-carboxylate] | > 80 | –
23 | > 40 | CCOC(=O)c1cc2ccc(Nc3ccc(Br)cc3)cc2[nH]1 [Compound 16b, Ethyl 6-((4-bromophenyl)amino)-1H-indole-2-carboxylate] | > 80 | –
24 | 12.3 ± 1.06 | COc1ccc(Nc2ccc3cc(C(=O)O)[nH]c3c2)cc1 [Compound 17c, 6-((4-Methoxyphenyl)amino)-1H-indole-2-carboxylic acid] | > 80 | –
25 | 14.6 ± 1.12 | CCOC(=O)c1cc2ccc(NCc3ccccc3Cl)cc2[nH]1 [Compound 16i, Ethyl 6-((2-chlorobenzyl)amino)-1H-indole-2-carboxylate] | > 80 | –
26 | 15.7 ± 1.06 | CCOC(=O)c1[nH]c2ccccc2c1Nc1ccc(F)cc1 [Compound 4e, Ethyl 3-((4-fluorophenyl)amino)-1H-indole-2-carboxylate] | > 80 | –
27 | 15.6 ± 1.03 | CCOC(=O)c1[nH]c2ccccc2c1Nc1ccc(OC)c(F)c1 [Compound 4d, Ethyl 3-((3-fluoro-4-methoxyphenyl)amino)-1H-indole-2-carboxylate] | > 80 | –
28 | 6.67 ± 0.51 | O=C(O)c1cc2ccc(Nc3ccc(Br)cc3)cc2[nH]1 [Compound 17b, 6-((4-Bromophenyl)amino)-1H-indole-2-carboxylic acid] | > 80 | –
29 | > 40 | CCOC(=O)c1cc2ccc(NCCc3ccc(F)cc3)cc2[nH]1 [Compound 16k, Ethyl 6-((4-fluorophenethyl)amino)-1H-indole-2-carboxylate] | > 80 | –
30 | > 40 | CCOC(=O)c1cc2ccc(NCc3cccc(F)c3)cc2[nH]1 [Compound 16g, Ethyl 6-((3-fluorobenzyl)amino)-1H-indole-2-carboxylate] | > 80 | –
